The record followed here is publication PMC10114714 (ACS Bio & Med Chem Au, 2021).

Structures are written as SMILES. Entries after “also recorded” stand apart in the source; their conditions may differ.

One may read the half-life as the time needed for the level to fall by half in the phase considered. A lower half-life goes with rapid decline. The term AUC(0-inf) denotes total exposure, with the tail of the curve extrapolated. The low end stands for low exposure, the high end for high exposure. In general, Cmax refers to the maximum level reached in the sampled fluid or tissue. What is called Tmax is the time at which the peak concentration occurs. For orientation: fraction unbound means the share of the substance not bound to proteins or other matrix. Higher therefore signals weak binding. As a reminder, the CLint scaled is a measure of how fast metabolising enzymes remove a compound, apart from limits set by blood flow. A low value points to greater metabolic stability. A word on the EC50: it is the concentration needed to bring the measured effect to its halfway point. As usually defined, the Ki is the equilibrium dissociation constant of an inhibitor or competing ligand from its target. In general, Kp refers to the ratio of the level in a tissue or fluid to that in plasma or blood. In general, IC50 refers to the point on the concentration scale where inhibition reaches its midpoint.

In data set [1] the test system is amphetamine-induced hyperlocomotion. In words: Reversal of amphetamine-induced hyperlocomotion. The data set is classed as in vivo. The note with it: rat. In short, it runs like this: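 Male Sprague–Dawley rats, n = 7-8 per group. Test compound is given i.p. at 30 or 60 mg/kg in 10% Tween 80 in H2O, 30 min before amphetamine at 0.75 mg/kg s.c. Locomotion is compared with a vehicle/amphetamine control group.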

A short description of data set [2]: Rat IV and PO pharmacokinetics. The format is in vivo. In short, it runs like this:
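Plasma pharmacokinetics with IV dosing at 0.20 mg/kg and PO dosing at 10 mg/kg. Read-outs are Cmax, tmax, AUCinf, t1/2 and oral bioavailability F.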

The next data set deals with mGlu1–4,7,8. Description: Functional selectivity over the other mGlu receptors. The format is cell-based.
Data set [3] is described as follows: Plasma protein binding, rat. The note with it: pH 7.4. The data set is classed as in vitro ADME.
Data set [4] can be described thus: Intrinsic clearance in liver microsomes, rat. The format is in vitro ADME. The note with it: pH 7.4.
Data set [5] can be described thus: Intrinsic clearance in liver microsomes, human. The data set is classed as in vitro ADME. The note with it: pH 7.4. A general note: Microsomes from liver hold many membrane-bound enzymes, among them those of drug oxidation.
Data set [6] has as its target T1, human mGlu5 (Homo sapiens, UniProt P41594). Description: Calcium fluorescence triple-add assay, mGlu5 PAM mode. The format is cell-based.
Data set [7] is described as follows: Brain homogenate binding, rat. The format is in vitro ADME. The note with it: pH 7.4, Rat fu,b.
The next data set addresses rat mGlu5 (Rattus norvegicus, UniProt P31424). In words: [3H]methoxyPEPy radioligand competition binding. The note with it: for displacement of [3H]methoxyPEPy radioligand binding: concentrations up to 100 μM, in words.
Data set [8] is described as follows: Plasma protein binding, human. The data set is classed as in vitro ADME. The note with it: pH 7.4.
Data set [9] is described as follows: Rat IV plasma/brain level. The note with it: male, Sprague-Dawley, brain and plasma, 0.2 mg/kg. The data set is classed as in vivo.
Data set [10] deals with T1, human mGlu5. In words: cell-based.
Data set [11] can be described thus: Plasma protein binding, mouse. The data set is classed as in vitro ADME. The note with it: pH 7.4.
Data set [12] is described as follows: Intrinsic clearance in liver microsomes, mouse. The format is in vitro ADME. The note with it: pH 7.4.
Data set [13] in a line: Mouse IV and PO pharmacokinetics. The data set is classed as in vivo.
The subject of another data set is marble burying. In words: Marble burying assay. The format is in vivo, mouse. The note with it: male CD-1 mice, 30 mg/kg i.p., in words.
The mark [14] stands for this setting: male, Sprague-Dawley, plasma, iv, 0.2 mg/kg.
The mark [15] stands for this setting: male, Sprague-Dawley, plasma, po, 10 mg/kg.

rat mGlu5, sequence (P31424 21-1203): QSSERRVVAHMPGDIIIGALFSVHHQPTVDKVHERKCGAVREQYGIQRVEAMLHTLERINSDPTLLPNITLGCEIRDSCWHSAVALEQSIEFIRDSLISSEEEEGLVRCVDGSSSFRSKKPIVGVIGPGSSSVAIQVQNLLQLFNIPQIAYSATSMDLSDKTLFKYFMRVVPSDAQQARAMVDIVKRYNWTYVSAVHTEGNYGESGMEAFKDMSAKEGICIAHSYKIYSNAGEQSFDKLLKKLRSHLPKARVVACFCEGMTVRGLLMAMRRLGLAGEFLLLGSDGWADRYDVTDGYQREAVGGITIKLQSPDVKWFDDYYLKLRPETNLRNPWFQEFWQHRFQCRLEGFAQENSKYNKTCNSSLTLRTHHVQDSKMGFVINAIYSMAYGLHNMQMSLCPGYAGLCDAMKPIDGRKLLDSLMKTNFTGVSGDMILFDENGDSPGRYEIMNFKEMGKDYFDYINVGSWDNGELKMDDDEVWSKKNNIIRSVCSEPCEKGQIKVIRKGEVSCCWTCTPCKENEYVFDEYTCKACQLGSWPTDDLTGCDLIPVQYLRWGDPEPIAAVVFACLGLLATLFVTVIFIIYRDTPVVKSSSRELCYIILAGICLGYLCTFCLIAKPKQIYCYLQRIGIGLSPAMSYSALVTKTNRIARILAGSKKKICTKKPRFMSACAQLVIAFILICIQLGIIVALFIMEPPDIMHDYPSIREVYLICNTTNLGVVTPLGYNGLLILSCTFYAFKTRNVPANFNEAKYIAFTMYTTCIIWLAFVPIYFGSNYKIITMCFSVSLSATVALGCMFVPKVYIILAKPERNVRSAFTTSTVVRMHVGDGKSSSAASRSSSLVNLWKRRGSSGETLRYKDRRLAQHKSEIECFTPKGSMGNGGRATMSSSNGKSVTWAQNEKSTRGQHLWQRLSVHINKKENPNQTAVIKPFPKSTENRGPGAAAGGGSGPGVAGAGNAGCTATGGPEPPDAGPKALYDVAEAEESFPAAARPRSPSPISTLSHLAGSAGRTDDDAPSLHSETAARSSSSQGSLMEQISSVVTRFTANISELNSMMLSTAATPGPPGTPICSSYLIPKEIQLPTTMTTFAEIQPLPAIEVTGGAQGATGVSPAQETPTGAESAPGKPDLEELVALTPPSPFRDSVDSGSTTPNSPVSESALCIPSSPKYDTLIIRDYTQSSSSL
T1 sequence (P41594 21-1212): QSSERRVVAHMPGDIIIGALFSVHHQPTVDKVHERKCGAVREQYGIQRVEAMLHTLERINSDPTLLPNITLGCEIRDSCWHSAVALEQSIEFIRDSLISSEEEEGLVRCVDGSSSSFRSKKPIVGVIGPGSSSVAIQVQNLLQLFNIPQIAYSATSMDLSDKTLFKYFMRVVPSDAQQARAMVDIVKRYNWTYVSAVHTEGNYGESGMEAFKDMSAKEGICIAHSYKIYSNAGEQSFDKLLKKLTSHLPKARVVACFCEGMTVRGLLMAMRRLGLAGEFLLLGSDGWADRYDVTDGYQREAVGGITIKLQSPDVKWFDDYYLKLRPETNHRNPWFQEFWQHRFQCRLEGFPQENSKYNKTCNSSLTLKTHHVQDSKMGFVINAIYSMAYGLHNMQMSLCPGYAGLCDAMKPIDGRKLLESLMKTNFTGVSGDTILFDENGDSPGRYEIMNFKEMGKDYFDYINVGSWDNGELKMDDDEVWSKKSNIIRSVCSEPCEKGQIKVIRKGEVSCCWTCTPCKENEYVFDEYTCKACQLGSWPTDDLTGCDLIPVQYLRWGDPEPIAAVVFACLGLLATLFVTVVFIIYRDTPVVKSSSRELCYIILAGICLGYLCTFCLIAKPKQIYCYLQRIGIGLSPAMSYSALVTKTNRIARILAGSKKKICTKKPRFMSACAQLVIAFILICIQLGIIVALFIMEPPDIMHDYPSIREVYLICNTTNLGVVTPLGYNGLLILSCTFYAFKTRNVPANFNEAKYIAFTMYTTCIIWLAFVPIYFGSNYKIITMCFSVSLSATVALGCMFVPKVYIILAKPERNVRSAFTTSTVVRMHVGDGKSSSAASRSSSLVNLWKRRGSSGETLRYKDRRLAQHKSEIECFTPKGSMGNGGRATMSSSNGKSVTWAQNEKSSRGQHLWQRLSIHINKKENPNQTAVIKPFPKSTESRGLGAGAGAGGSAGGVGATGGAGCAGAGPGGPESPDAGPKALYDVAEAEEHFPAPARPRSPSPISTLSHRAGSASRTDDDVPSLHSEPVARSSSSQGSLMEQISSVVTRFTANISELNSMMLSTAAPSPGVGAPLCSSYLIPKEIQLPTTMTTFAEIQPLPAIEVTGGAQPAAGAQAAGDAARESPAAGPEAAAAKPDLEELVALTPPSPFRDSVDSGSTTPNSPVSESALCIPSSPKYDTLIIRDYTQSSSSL

Consider `Cc1ccc(Oc2cc(C(=O)NCc3ccc(F)cn3)nc3ccsc23)cn1` [Compound 17a, N-((5-Fluoropyridin-2-yl)methyl)-7-((6-methylpyridin-3-yl)oxy)thieno[3,2-b]pyridine-5-carboxamide], for which the “reversal of AHL” value in data set [1] (60 mg/kg i.p., 30 min prior to 0.75 mg/kg s.c. amphetamine) is given as about 30%. For the same compound, the “reversal of amphetamine-induced hyperlocomotion” value in data set [1] (30 or 60 mg/kg i.p., in words) was “reversed amphetamine-induced hyperlocomotion; also recorded: Dose-dependent reversal”. Besides, in data set [2] (PO 10 mg/kg, 10 mg/kg), the “F (%)” value stood at 8.22%. In addition, in [2] (setting [14]), the Vd turned out to be 2.2 L/kg, the clearance worked out at 36.9 mL/min/kg and the half-life was 82.2 min. In [2] (setting [15]), the area under the curve AUC(0-inf) is 371 ng·h/mL, the Cmax was found to be 152 ng/mL and the Tmax amounted to 30 min. Further, in the data set with mGlu1–4,7,8, the “functional activity at mGlu1–4,7,8” value is over 30 µM. In data set [3], this compound yielded a fraction unbound at 6 h, 5 µM of 0.048. The same compound displayed a CLint scaled at 1 µM in data set [4] of 152 mL/min/kg. Besides, the intrinsic clearance (CLint scaled) at 1 µM in data set [5] is 173 mL/min/kg. The 50% effective concentration (EC50) on human mGlu5 [6] (hmGlu5 EC50 (μM), Table 2) turned out to be 0.52 µM. Also, at human mGlu5 [6] (mGlu5 PAM EC50), the “fold improvement in potency in comparison to hit compound 12” value turned out to be 5 fold. In addition, in data set [7], the fraction unbound at 6 h, 1 µM amounted to 0.03. Also, on rat mGlu5, the inhibition constant (Ki) was over 10000 nM and the “displacement of [3H]methoxyPEPy radioligand binding” value is given as “weak binding”. This compound also registered a fraction unbound at 6 h, 5 µM in data set [8] of 0.056. In data set [9], the Kp at 0.25 h came out at 0.83 and the Kp uu at 0.25 h was found to be 0.52.
Consider `Cc1ccc(Oc2ccnc(C(=O)NCc3ccc(F)cn3)c2)cn1` [Compound 21d], for which the “mGlu5 PAM activity” value on human mGlu5 [6] (in words) is recorded as “complete loss of activity”.
With `Cc1ccc(Nc2cc(C(=O)NCc3ccc(F)cn3)nc3ccsc23)cn1` [Compound 26], the IC50 at human mGlu5 [10] is over 30000 nM.
On the same count and under the same terms, with `Cc1ccc(Cc2cc(C(=O)NCc3ccc(F)cn3)nc3ccsc23)cn1` [Compound 27] the figure was over 30000 nM; with `Cc1cncc(Oc2cc(C(=O)NCc3ccc(F)cn3)nc3ccsc23)c1` [Compound 28a], 260 nM.
Same read-out and setting: with `Cc1ccncc1Oc1cc(C(=O)NCc2ccc(F)cn2)nc2ccsc12` [Compound 28b] the figure was 203 nM; with `Cc1ncccc1Oc1cc(C(=O)NCc2ccc(F)cn2)nc2ccsc12` [Compound 28c], over 30000 nM.
For `O=C(NCc1ccc(F)cn1)c1cc(Oc2cccnc2)c2sccc2n1` [Compound 28d, N-((5-fluoropyridin-2-yl)methyl)-7-(pyridin-3-yloxy)thieno[3,2-b]pyridine-5-carboxamide], the fraction unbound at 6 h, 5 µM in [11] was 0.062; in data set [3], 0.115; in [8] it was 0.068. Further, the “functional activity at mGlu1–4,7,8” value with mGlu1–4,7,8 was over 30 µM. For the same compound, the CLint scaled at 1 µM in data set [12] worked out at 970 mL/min/kg; in [4], 314 mL/min/kg; in [5], 47 mL/min/kg. The same compound registered a fraction unbound at 6 h, 1 µM in data set [7] of 0.035. At rat mGlu5, the affinity corresponds to a Ki of 160 nM. Moreover, the “displacement of [3H]methoxyPEPy radioligand binding” value on rat mGlu5 is “full displacement of radioligand binding”. Also, in [13] (PO 10 mg/kg, in words), the “drug in blood following PO administration” value is given as “no measurable drug in blood”. The same compound displayed a Vd in data set [13] (plasma, iv, 1 mg/kg) of 8.2 L/kg. Further, the clearance in [13] (plasma, iv, 1 mg/kg) stood at 141 mL/min/kg. The same compound had a half-life in data set [13] (plasma, iv, 1 mg/kg) of 41.4 min. Besides, the marble burying entry with marble burying is “anxiolytic activity; also recorded: significant reduction in marble burying; also recorded: Inhibition of marble burying”.
As for `Cc1ccc(Oc2cc(C(=O)NCc3ccc(F)cn3)nc3ccsc23)nc1` [Compound 28e], at human mGlu5 [10], the IC50 stood at 1900 nM.
